Screening results deposited in PubChem by several laboratories.
Yeast superoxide: reduction of superoxide in aged yeast, primary screen, HTS; AID 2690, 2010; hit rate 0.18% among 330,000; superoxide response (% of plate mean), % at 10 µM; S. cerevisiae aged cells, superoxide DHE fluorescence; hits give low values;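 active = superoxide response under a set limit, about three screen SD below normal, cut at about 65% in these data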;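 note: yeast aged for seven days with compound at 30 °C before DHE staining; 100% = average MFI of all compound-treated wells on the plate with controls excluded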
rRNA inh HTS: reduced GFP signal of wild-type E. coli, primary screen, bacterial rRNA inhibitor project, GFP/RFP fluorescence, OD600, single point; E. coli WT GFP vs humanized-ribosome RFP mutants, 24 h; hits give low values; DMSO median 0, no signal -100; GFP signal change (wild-type ribosome), % (no concentration beside the values); hit rate 1.6% among 350,000; AID 720706, 2013;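 active = significant combined selectivity score with lowered wild-type GFP, culture density cut under 30%, mutant RFP and density less affected; inactive = any of these conditions unmet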
Cneo AK release: Cryptococcus neoformans cell lysis inducers, primary screen, AK release luminescence, single concentration | C. neoformans lysis, adenylate kinase release luminescence, 4 h; normalised: neutral wells 0, clomiphene wells 100 | lysis activity, % at 15 µM | hit rate 0.2% among 360,000;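 active = mean lysis activity across replicates of at least 80%, whatever share of replicates individually reach that level; inactive = mean lysis activity below 80%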
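Signal: Adenylate kinase release luminescence | Assay system: Log-phase Cryptococcus neoformans yeast cells | Input: Cells at 5 × 10^6 per mL | Buffer or medium: Fresh YPD growth medium | Compound: Single dose | Schedule: Static 4 h at 37 °C with compound, 1 h detection | Controls: Clomiphene | Read-out: Luminescence rise reflecting yeast cell lysis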
PglD DTNB: C. jejuni PglD acetyltransferase inhibitors, primary screen, biochemical, DTNB colorimetric, single point; inhibition, % at 12.5 µM; UDP-N-acetylbacillosamine N-acetyltransferase PglD (Campylobacter jejuni); AID 602405, 2012; hit rate 0.098% among 360,000; purified PglD enzyme, DTNB colorimetric CoA detection; in the data active = inhibition above about 16%, passing the limit was not always enough
SUMO Mot1 rescue: yeast Mot1-301 growth rescue at high temperature, primary screen, SUMOylation pathway inhibitor project, S. cerevisiae, ATP luminescence, 38.5C; S. cerevisiae Mot1-301 growth rescue; percent above DMSO median, 100 means doubled; growth rescue, % at 18.8 µM; hit rate 1% among 320,000; AID 2716, 2010;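 active = every valid replicate shows activation above 250% relative to neutral control wells; inactive = the rest, any valid replicate at or below 250%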;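 note: OY570 slx delta 5 strain wells were the positive control but not used for scaling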
CR mimetic CP: superoxide lowering in aged yeast cells, confirmation, cherry picked compounds | shares compounds with Yeast superoxide | S. cerevisiae aging, superoxide DHE fluorescence; hits give low values | superoxide response (% of plate), % at 10 µM | hit rate 1% among 850;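 active = superoxide signal below 65% of the plate average of sample wells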;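 note: cells aged with compound for 7 days at 30 degrees C before staining; 100% equals mean DHE fluorescence of all compound wells on the plate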
DHE fluor count: DHE quenching or ROS scavenging interference in aged yeast, artefact control for yeast caloric restriction mimetic project, S. cerevisiae BY4741, flow cytometry; fluorescence response, % at 10 µM; 850 tested, under 10 active; AID 435000, 2010; DHE fluorescence; hits give low values; shares compounds with Yeast superoxide;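 active = fluorescence response below 15%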;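 note: percent of the mean fluorescence averaged over all compound wells on the plate; lower means stronger quenching of DHE signal or ROS scavenging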
An asterisk follows results filed as active; · = not tested or not shown. Most compounds without a hit are left out; they make up all but 2.2% or so of the library.

SMILES | Yeast superoxide | rRNA inh HTS | Cneo AK release | PglD DTNB | SUMO Mot1 rescue | CR mimetic CP | DHE fluor count
O=C(CN1CCN(c2ccccn2)CC1)Nc1ccc(F)cc1F | 90.1 | 12.8 | -0.2 | 7.3 | 17.3 | 90.7 | 100.1
CO[C@H]1CN(C)C(=O)c2cc(NC(=O)C3CCOCC3)ccc2OC[C@H](C)N(C(C)=O)C[C@@H]1C | · | 3.2 | -0.7 | 3.5 | · | · | ·
O=C(C[C@@H]1C=C[C@@H](NC(=O)c2ccc(F)cc2)[C@@H](CO)O1)NCCc1ccncc1 | · | 5.3 | -1.1 | -0.8 | · | · | ·
O=C(OCc1c(F)cccc1Cl)c1cnc2ccccc2n1 | 53.6* | 3.9 | -0.9 | -2.0 | 164.6 | 101.1 | 88.1
C[C@H]1CN([C@@H](C)CO)C(=O)c2cccc(NC(=O)Nc3ccc4c(c3)OCO4)c2O[C@@H]1CN(C)C(=O)Nc1ccccc1 | · | -0.4 | -4.2 | -1.5 | · | · | ·
Cc1ccccc1N1CCN(C2CCCN(C(=O)CCC(=O)N(C)C)C2)CC1 (stereo not given) | 108.0 | 5.9 | 5.0 | 3.6 | 293.9* | · | ·
CCOc1ccc(C(=O)N2CCN(c3cccc(C)c3C)CC2)cc1 | 99.3 | · | 7.2 | 2.6 | 2.7 | 107.3 | 89.1
Cc1nn(-c2nnc(NCc3ccccc3)nn2)c(C)c1Br | 63.4* | · | -4.4 | 7.4 | 22.5 | 84.7 | 92.3
CCc1ccc2oc(C(=O)N3CCN(c4ccccc4OC)CC3)cc(=O)c2c1 | 62.0* | -16.6 | -0.3 | -5.5 | 10.0 | 105.7 | 94.9
O=[N+]([O-])c1cc(Br)c(Nc2ccccc2)c([N+](=O)[O-])c1 | 53.2* | -8.1 | -0.1 | -10.6 | 90.7 | 84.5 | 100.3
COc1ccc(C=C(C(C)=O)C(=O)c2ccccc2)cc1 | · | 5.7 | · | · | · | · | ·
CCc1ccc2oc(C(=O)N3CCN(c4ccc(OC)cc4)CC3)cc(=O)c2c1 | 116.7 | 1.6 | -0.1 | -0.2 | -16.5 | · | ·
COc1cc(/C=C(\C#N)C(=O)NC(C)C)cc(Cl)c1O | 95.7 | 1.0 | 3.6 | -0.3 | 7.2 | 106.3 | 91.8
Cc1cc(S(=O)(=O)N2CCCCC2CCNC(=O)C(=O)NCCN2CCOCC2)ccc1F (stereo not given) | · | · | 1.8 | · | · | · | ·
C[C@@H]1CN([C@@H](C)CO)C(=O)Cc2cc(NC(=O)c3ccncc3)ccc2O[C@H]1CN(C)Cc1ccc(Oc2ccccc2)cc1 | · | -23.2 | 3.6 | -0.4 | · | · | ·
CC(=O)Nc1ccc(S(=O)(=O)Nc2nc3nc(-c4ccccc4)cc(-c4ccccc4)n3n2)cc1 | 60.2* | 24.8 | 0.2 | -6.1 | -10.3 | 96.0 | 94.3
O=S(=O)(NCc1ccc2c(c1)OCO2)c1cccc(F)c1 | 105.4 | -2.1 | 1.4 | 2.0 | 1.6 | · | ·
C#Cc1cccc(-n2nnc(C(=O)OC)c2-c2ccccc2)c1 | 51.6* | -10.0 | -0.5 | 2.8 | 51.6 | 96.1 | 93.5
O=C1Nc2ccc(Br)cc2C1(O)c1ccccc1 (stereo not given) | 86.1 | -4.2 | 0.6 | 4.2 | -17.6 | · | ·
O=C(Nc1ccc2nc3ccccc3nc2c1)c1ccc(Br)cc1 | 98.6 | · | -0.9 | -2.3 | -21.8 | 92.6 | 112.8
CCC(=O)N1C[C@@H](C)[C@H](OC)CN(C)C(=O)c2ccc(NC(=O)c3cnccn3)cc2OC[C@H]1C | · | 1.8 | -2.0 | 7.8 | · | · | ·
COC(=O)c1ccc(NC(=O)CSc2ccc(-c3ccccn3)nn2)cc1 | 102.4 | 17.4 | -0.3 | -1.1 | 19.6 | 81.8 | 98.2
COc1ccc(C(=O)N2CCN(c3ccccc3OC)CC2)cc1 | 109.0 | 2.8 | 1.6 | -4.6 | 1.7 | 97.1 | 91.2
COc1cccc(CN(C)CC(=O)NCc2ccc(F)cc2)c1OC | 38.8* | 2.3 | -2.2 | -9.2 | 8.7 | 106.5 | 87.5
CCN(C[C@@H]1N[C@@H](CO)[C@@H]1c1ccc(C2=CCCC2)cc1)C(=O)c1ccncc1 | · | -1.8 | 1.5 | -0.7 | · | · | ·
SMILES | Yeast superoxide | rRNA inh HTS | Cneo AK release | PglD DTNB | SUMO Mot1 rescue | CR mimetic CP | DHE fluor count
COc1cc(OC)cc(-c2nnc(SCC(=O)N(C(C)C)C(C)C)o2)c1 | 84.8 | 10.6 | 1.9 | 0.4 | -15.1 | 102.3 | 91.8
C[C@H]1CCCCO[C@H](CN(C)C(=O)Nc2ccc(F)cc2)[C@@H](C)CN([C@@H](C)CO)C(=O)c2cc(NS(C)(=O)=O)ccc2O1 | · | -4.5 | 0.9 | -0.2 | · | · | ·
CCCNC(=O)N1CC2(CCN(Cc3cccc(F)c3)CC2)c2c([nH]c3cc(OC)ccc23)[C@H]1CO | · | -0.8 | · | · | · | · | ·
CCCOC(=O)CSc1nnc(-c2ccc(Cl)cc2Cl)o1 | 99.0 | · | · | · | 8.8 | 100.9 | 88.4
CC(=O)c1ccc(NC(=S)NC(=O)/C=C/c2ccc(F)cc2)cc1 | 48.6* | 9.5 | -0.7 | -9.0 | 12.6 | 101.7 | 105.0
C[C@@H]1CN([C@H](C)CO)C(=O)c2cc(NS(=O)(=O)c3ccccc3)ccc2O[C@@H]1CN(C)Cc1ccc(C(=O)O)cc1 | · | 2.9 | 0.0 | -1.3 | · | · | ·
O=C(c1ccccc1)C1CC=CCC1C(=O)c1ccccc1 (stereo not given) | · | 3.8 | 2.7 | 6.6 | · | · | ·
O=C(Nc1ccccc1)N1C[C@@H]2[C@H](c3ccccc31)[C@@H](CO)N2C(=O)c1ccccn1 | · | 0.3 | -1.5 | 3.0 | · | · | ·
CCCCn1c(N)c(N(CC(C)C)C(=O)c2ccc(-c3ccc(C(C)=O)cc3)o2)c(=O)[nH]c1=O | 64.8* | 12.4 | -2.9 | -4.4 | · | 110.4 | 103.2
O=C(CN1CCN(c2ccccn2)CC1)Nc1cc(C(F)(F)F)ccc1Cl | 96.5 | · | · | · | -4.2 | 107.0 | 132.8
CN1[C@H](CO)[C@@H]2c3ccccc3N(C(=O)Nc3ccccc3F)C[C@@H]21 | · | 3.8 | 1.4 | -1.1 | · | · | ·
CCc1c(C)nc2ncnn2c1Nc1ccc(C)cc1 | 103.4 | 1.1 | 1.2 | -0.1 | -21.3 | · | ·
CC(=O)c1cnc2c(-c3ccccc3)c(-c3ccccc3)nn2c1C | 109.2 | 21.4 | 0.0 | 6.0 | -19.5 | 115.9 | 122.4
O=C(CN1CCN(c2ccccn2)CC1)Nc1cccc(F)c1 | 100.6 | 8.3 | -1.1 | -5.0 | 7.6 | 110.2 | 92.4
C[C@@H]1CCCCO[C@H](CN(C)Cc2ccc(C(F)(F)F)cc2)[C@@H](C)CN([C@@H](C)CO)C(=O)c2cc(NC(=O)CCCN(C)C)ccc2O1 | · | 0.6 | 1.4 | -0.6 | · | · | ·
CC(/C=N/NC(=O)c1cc(-c2ccc(C)s2)[nH]n1)=C\c1ccccc1 | 80.3 | -1.8 | · | · | -1.3 | · | ·
O=S(=O)(NC1CC2CCC1C2)c1ccc(Br)s1 (stereo not given) | 188.6 | · | 1.1 | 4.4 | 449.8* | · | ·
CCn1c2ccccc2c2cc(NC(C)=O)ccc21 | 111.2 | · | 1.8 | -5.5 | 2.9 | 106.9 | 105.4
Cn1c(SCc2cccc(F)c2)nnc1-c1ccccn1 | 109.2 | · | 2.6 | -1.3 | 69.6 | · | ·
CO[C@@H](CN(C)Cc1cc(F)ccc1F)[C@H](C)CN(C(=O)Nc1ccc(F)cc1)[C@H](C)CO | · | 0.9 | -3.0 | 0.3 | · | · | ·
C[C@H](CO)N1C[C@H](C)[C@H](CN(C)C(=O)CCC(F)(F)F)OCCCC[C@H](C)Oc2ccc(NS(=O)(=O)c3cccs3)cc2C1=O | · | -3.9 | 0.1 | -0.4 | · | · | ·
